Data: ChEMBL document CHEMBL1142636 (2000)
≈ marks a conversion by molar mass, not a printed value.

Assays:
[1] = system: NCI-H522; assay: Growth inhibition of human NCI-H522 cells; format: functional
[2] = system: XF498; assay: Growth inhibition of human XF498 cells; format: functional
Outline: (§1)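 Tested at the NCI in its human disease-oriented in vitro screen of 60 tumour cell lines, following the Monks et al. methods. Activity is expressed as GI50, given as log molar values.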

[3] = system: HOP-92; assay: Growth inhibition of human HOP92 cells; format: functional
[4] = system: M19-MEL; assay: Growth inhibition of human M19-MEL cells; format: functional
[5] = system: SF-539; assay: Growth inhibition of human SF539 cells; format: functional; outline: as §1
[6] = system: U-251; assay: Growth inhibition of human U251 cells; format: functional; outline: as §1
[7] = system: HOP-62; assay: Growth inhibition of human HOP62 cells; format: functional
[8] = system: KM12; assay: Growth inhibition of human KM12 cells; format: functional
[9] = system: RXF 393; assay: Growth inhibition of human […] cells; format: functional
[10] = system: ACHN; assay: Growth inhibition of human ACHN cells; format: functional
[11] = system: SR; assay: Growth inhibition of human SR cells; format: functional; outline: as §1
[12] = system: SK-OV-3; assay: Growth inhibition of human SK-OV-3 cells; format: functional; outline: as §1
[13] = system: SNB-75; assay: Growth inhibition of human SNB75 cells; format: functional; outline: as §1
[14] = Growth inhibition of human OVACR4 cells; format: functional
[15] = system: SK-MEL-5; assay: Growth inhibition of human SK-MEL-5 cells; format: functional; outline: as §1
[16] = system: HT-29; assay: Growth inhibition of human HT29 cells; format: functional
[17] = system: SW-620; assay: Growth inhibition of human SW620 cells; format: functional; outline: as §1
[18] = system: UACC-62; assay: Growth inhibition of human UACC62 cells; format: functional; outline: as §1
[19] = system: DMS-273; assay: Growth inhibition of human DMS273 cells; format: functional
[20] = system: MOLT-4; assay: Growth inhibition of human MOLT4 cells; format: functional
[21] = system: K562; assay: Growth inhibition of human K562 cells; format: functional
[22] = system: Malme-3M; assay: Growth inhibition of human MALME-3M cells; format: functional
[23] = system: HCT-15; assay: Growth inhibition of human HCT15 cells; format: functional
[24] = Growth inhibition of human OVACR8 cells; format: functional
[25] = Growth inhibition of human DMS144 cells; format: functional
[26] = system: SK-MEL-2; assay: Growth inhibition of human SK-MEL-2 cells; format: functional; outline: as §1
[27] = system: M14; assay: Growth inhibition of human M14 cells; format: functional
[28] = system: DLD-1; assay: Growth inhibition of human DLD1 cells; format: functional
[29] = Growth inhibition of human RPMI8266 cells; format: functional
[30] = system: LOX IMVI; assay: Growth inhibition of human LOX IMVI cells; format: functional
[31] = system: NCI-H460; assay: Growth inhibition of human NCI-H460 cells; format: functional
[32] = system: A549; assay: Growth inhibition of human A549 cells; format: functional
[33] = system: COLO 205; assay: Growth inhibition of human COLO205 cells; format: functional
[34] = system: SF-268; assay: Growth inhibition of human SF268 cells; format: functional; outline: as §1
[35] = Growth inhibition of human HL60(TB) cells; format: functional, HL-60(TB); conditions: HL-60
[36] = system: IGROV-1; assay: Growth inhibition of human IGROV1 cells; format: functional
[37] = system: NCI-H226; assay: Growth inhibition of human NCI-H226 cells; format: functional
[38] = system: UO-31; assay: Growth inhibition of human UO31 cells; format: functional; outline: as §1
[39] = system: HCC 2998; assay: Growth inhibition of human HCC2998 cells; format: functional
[40] = system: SN12C; assay: Growth inhibition of human SN12C cells; format: functional; outline: as §1
[41] = system: TK-10; assay: Growth inhibition of human TK10 cells; format: functional; outline: as §1
[42] = Growth inhibition of human […] cells; format: functional
[43] = system: SNB-19; assay: Growth inhibition of human SNB19 cells; format: functional; outline: as §1
[44] = system: HCT-116; assay: Growth inhibition of human HCT116 cells; format: functional
[45] = system: SK-MEL-28; assay: Growth inhibition of human SK-MEL-28 cells; format: functional; outline: as §1
[46] = system: KM-20L2; assay: Growth inhibition of human KM20L2 cells; format: functional
[47] = Growth inhibition of human LXFL529 cells; format: functional; conditions: LXFL 529
[48] = system: NCI-H322M; assay: Growth inhibition of human NCI-H322M cells; format: functional
[49] = system: CCRF-CEM; assay: Growth inhibition of human CCRF-CEM cells; format: functional
[50] = Growth inhibition of human OVACR5 cells; format: functional
[51] = system: UACC-257; assay: Growth inhibition of human UACC257 cells; format: functional; outline: as §1
[52] = system: KB; assay: Growth inhibition of human KB cells; format: functional; conditions: read-out: ED50 (the source's name)
Outline: (§2)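 In-house cytotoxicity assay following an NCI protocol, run on a panel of human tumour lines: KB nasopharyngeal epidermoid carcinoma and HCT-8 ileocecal adenocarcinoma. Potency is reported as ED50 in µg/mL.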

[53] = system: HCT-8; assay: Growth inhibition of human HCT8 cells; format: functional; conditions: read-out: ED50 (the source's name); outline: as §2
[54] = system: 786-0; assay: Growth inhibition of human 786-0 cells; format: functional
[55] = system: SF-295; assay: Growth inhibition of human SF295 cells; format: functional; outline: as §1
[56] = system: EKVX; assay: Growth inhibition of human EKVX cells; format: functional
[57] = system: CAKI-1; assay: Growth inhibition of human CAKI1 cells; format: functional
[58] = system: HOP-18; assay: Growth inhibition of human HOP18 cells; format: functional
[59] = read-out: ED50 (the source's name)

Question: Which GI50 [1] does the source give for `Cc1cc2c(cc1O)[nH]c1cc3c(cc12)C=CC(C)(C)O3` here?
Answer: 8.32 µM

Question: What about the GI50 [2] of the same molecule?
Answer: 25.1 µM

Question: What about the GI50 [3] of the same molecule?
Answer: 9.77 µM

Question: And the GI50 [4]?
Answer: 19.5 µM

Question: What about the GI50 [5] of the same molecule?
Answer: 4.07 µM

Question: And the GI50 [6]?
Answer: 6.03 µM

Question: And the GI50 [7]?
Answer: 7.94 µM

Question: And the GI50 [8]?
Answer: 5.25 µM

Question: What about the GI50 [9] of the same molecule?
Answer: 4.9 µM

Question: What about the GI50 [10] of the same molecule?
Answer: 9.33 µM

Question: And the GI50 [11]?
Answer: 6.46 µM

Question: And the GI50 [12]?
Answer: 25.1 µM

Question: What about the GI50 [13] of the same molecule?
Answer: 11.2 µM

Question: And the GI50 [14]?
Answer: 10.5 µM

Question: What about the GI50 [15] of the same molecule?
Answer: 17.4 µM

Question: What about the GI50 [16] of the same molecule?
Answer: 11.7 µM

Question: What about the GI50 [17] of the same molecule?
Answer: 7.59 µM

Question: And the GI50 [18]?
Answer: 6.76 µM

Question: And the GI50 [19]?
Answer: 5.01 µM

Question: What about the GI50 [20] of the same molecule?
Answer: 0.00324 µM

Question: What about the GI50 [21] of the same molecule?
Answer: 25.1 µM

Question: And the GI50 [22]?
Answer: 10 µM

Question: What about the GI50 [23] of the same molecule?
Answer: 8.71 µM

Question: What about the GI50 [24] of the same molecule?
Answer: 4.57 µM

Question: What about the GI50 [25] of the same molecule?
Answer: 10.7 µM

Question: And the GI50 [26]?
Answer: 25.1 µM

Question: What about the GI50 [27] of the same molecule?
Answer: 6.03 µM

Question: What about the GI50 [28] of the same molecule?
Answer: 12.9 µM

Question: And the GI50 [29]?
Answer: 9.12 µM

Question: And the GI50 [30]?
Answer: 3.98 µM

Question: And the GI50 [31]?
Answer: 5.37 µM

Question: What about the GI50 [32] of the same molecule?
Answer: 6.46 µM

Question: And the GI50 [33]?
Answer: 25.1 µM

Question: And the GI50 [34]?
Answer: 6.76 µM

Question: And the GI50 [35]?
Answer: 6.92 µM

Question: What about the GI50 [36] of the same molecule?
Answer: 22.9 µM

Question: And the GI50 [37]?
Answer: 19.1 µM

Question: And the GI50 [38]?
Answer: 11.5 µM

Question: What about the GI50 [39] of the same molecule?
Answer: 6.76 µM

Question: What about the GI50 [40] of the same molecule?
Answer: 6.31 µM

Question: And the GI50 [41]?
Answer: 25.1 µM

Question: What about the GI50 [42] of the same molecule?
Answer: 7.24 µM

Question: What about the GI50 [43] of the same molecule?
Answer: 25.1 µM

Question: And the GI50 [44]?
Answer: 12.9 µM

Question: What about the GI50 [45] of the same molecule?
Answer: 14.5 µM

Question: What about the GI50 [46] of the same molecule?
Answer: 9.33 µM

Question: And the GI50 [47]?
Answer: 9.33 µM

Question: What about the GI50 [48] of the same molecule?
Answer: 13.2 µM

Question: And the GI50 [49]?
Answer: 20 µM

Question: And the GI50 [50]?
Answer: 17.8 µM

Question: Which results are given for `CC1=CC(=O)c2[nH]c3ccccc3c2C1=O` [MURRAYAQUINONE A]?
Answer: GI50 [1]: 3.8 µM; GI50 [2]: 4.37 µM; GI50 [3]: 3.98 µM; GI50 [51]: 4.57 µM; GI50 [5]: 4.27 µM; GI50 [6]: 15.5 µM; GI50 [7]: 25.1 µM; GI50 [8]: 4.37 µM; GI50 [9]: 3.47 µM; EC50 [52]: 5.18 µg/mL (≈ 24.5 µM); GI50 [10]: 4.17 µM; GI50 [11]: 5.75 µM; GI50 [12]: 20.9 µM; GI50 [13]: 4.37 µM; GI50 [14]: 4.17 µM; GI50 [15]: 4.27 µM; EC50 [15, 59]: 2.58 µg/mL (≈ 12.2 µM); GI50 [16]: 17.8 µM; GI50 [17]: 3.98 µM; GI50 [18]: 4.17 µM; GI50 [19]: 4.27 µM; EC50 [53]: 5.5 µg/mL (≈ 26 µM); GI50 [20]: 5.37 µM; GI50 [21]: 5.62 µM; GI50 [54]: 4.27 µM; GI50 [22]: 4.9 µM; GI50 [23]: 4.17 µM; GI50 [24]: 3.98 µM; GI50 [25]: 4.27 µM; GI50 [26]: 5.37 µM; GI50 [27]: 4.17 µM; GI50 [28]: 5.01 µM; GI50 [29]: 5.89 µM; GI50 [31]: 8.13 µM; GI50 [32]: 25.1 µM; GI50 [33]: 4.07 µM; EC50 [33, 59]: 3.85 µg/mL (≈ 18.2 µM); GI50 [34]: 4.37 µM; GI50 [35]: 4.07 µM; GI50 [36]: 6.61 µM; GI50 [37]: 6.61 µM; GI50 [38]: 3.98 µM; GI50 [39]: 7.08 µM; GI50 [55]: 4.37 µM; GI50 [40]: 4.57 µM; GI50 [41]: 5.01 µM; GI50 [42]: 4.57 µM; GI50 [43]: 25.1 µM; GI50 [44]: 4.47 µM; GI50 [45]: 4.47 µM; GI50 [46]: 25.1 µM; GI50 [56]: 4.07 µM; GI50 [47]: 4.27 µM; GI50 [57]: 14.5 µM; GI50 [48]: 25.1 µM; GI50 [49]: 3.31 µM; GI50 [58]: 3.39 µM; GI50 [50]: 5.37 µM
